Measured values published in article PMC7885995 (Oncogene, 2020).

How the values were obtained:
[1] = tested on: caspase 3/7 activation in GBM cells; assay: Caspase 3/7 activation; assay type: cell-based, human
How it was run: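 Cells pretreated with 1–200μM QVD-OPh or 100μM Z-VAD-FMK received MED2 or CTL2. They were lifted with their media and stained for 30 min at RT with CellEvent green caspase 3/7 dye, Annexin-V AlexaFluor 647 and SYTOX orange in Annexin-V binding buffer. Imaging was on Xcyto10 at 4X with channel compensation. Read-out was mean caspase fluorescence per cell relative to CTL2 (n>5000 cells).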

[2] = tested on: X1016 PDX implanted into the brain of athymic nude mice; assay: In vivo MED2-CY7 accumulation in orthotopic GBM PDX; design: species or system mouse; details: tail-vein, 3 hours, Pearl / Odyssey CLx imaging
How it was run: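 6-week-old female athymic nude mice were stereotactically implanted with 5 × 10^5 X1016 cells into the caudate putamen 1 week before dosing. They were sorted by bioluminescence for similar tumor burden and randomized, unblinded, to two doses of Cy7-labeled peptide. Peptide in 100 μL saline went by tail vein, with sacrifice at 3 h. Brains were formalin-fixed, cut into 5 mm coronal slices and imaged on Pearl. Paraffin sections were H&E-stained or imaged on Odyssey CLx at […].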

athymic nude mice = assay: In vivo MED2-CY7 biodistribution, tumor-naïve mice; design: species or system mouse; details: 3 hours
JX14 (classical GBM PDX) = assay: Cell viability; assay type: cell-based, human; details: JX14, 10μM MED2, normalized to 10μM CTL2, 72 h, n=4
How it was run: (§1)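 1 × 10^4 Trypan blue-counted live cells were plated in 90 μL medium in 4 replicates; PDX cells were kept in neurosphere medium and NHAs in standard medium. Peptide (PBS-reconstituted, added as 10X in medium) went on 2 h after plating. CellTiter-Glo ATP luminescence was read at 72 h. MED2 RLU was normalized to CTL2 (5 μM for 1–5 μM; 10 μM for 10 μM). GI50 was interpolated from a standard curve.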

JX12 (classical GBM PDX) = assay: Cell viability; assay type: cell-based, human; details: JX12, 5μM MED2, normalized to 5μM CTL2, 72 h, n=4
How it was run: as §1

[3] = tested on: X1441 (proneural GBM PDX); assay: Cell viability; assay type: cell-based, human; details: X1441, 2.5μM MED2, 72 h, n=4
How it was run: as §1

XD456 = assay: Time-lapse imaging and SYTOX uptake; assay type: cell-based, human; details: XD456, 3μM, time-lapse imaging
How it was run: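 XD456 cells were given 3μM MED2 and tracked by time-lapse still frames at 10X. For membrane permeabilization, cells received 5μM CTL2 or MED2 and were imaged every 5 min for 125 min at 20X. Imaging was on CellInsight CX7 in a heated CO2 chamber using Hoechst and SYTOX orange channels. Mean SYTOX intensity per cell was scored from n>400 cells.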

PARP1 cleavage in XD456 = assay: PARP1 cleavage immunoblot; assay type: cell-based, human; details: XD456, 3μM MED2, 5 and 24 hours
[4] = tested on: intracellular calcium in XD456; assay: Fluo-4 calcium imaging; assay type: cell-based, human; details: XD456, 3μM, serial imaging over two hours
How it was run: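 1 × 10^5 XD456 cells were attached in 24-well plates and loaded at 37C for 1.5 h in 1X Fluo-4 direct calcium assay buffer with 5mM probenecid. SYTOX and then 3μM CTL2 or MED2 were added. Serial live images, including one taken before peptide, were acquired at 10X on an EVOS FL using GFP and RFP channels.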

JX39 (classical GBM PDX) = assay: Cell viability; assay type: cell-based, human; details: JX39, 5μM MED2, normalized to 5μM CTL2, 72 h, n=4
How it was run: as §1

[5] = tested on: JX22 (mesenchymal GBM PDX); assay: Cell viability; assay type: cell-based, human; details: JX22, 10μM MED2, normalized to 10μM CTL2, 72 h, n=4
How it was run: as §1

[6] = tested on: normal human astrocytes (NHAs); assay: Cell viability; assay type: cell-based; details: CellTiter-Glo, 72 h
How it was run: as §1

[7] = tested on: JX59 (mesenchymal GBM PDX); assay: Cell viability; assay type: cell-based, human; details: JX59, 10μM MED2, normalized to 10μM CTL2, 72 h, n=4
How it was run: as §1

[8] = tested on: XD456 (proneural GBM PDX); assay: Cell viability; assay type: cell-based, human; details: XD456, 2.5μM MED2, 72 h, n=4
How it was run: as §1

[9] = tested on: GBM PDX lines (proneural, classical, mesenchymal subtypes); assay: Cell viability, statements for groups of GBM PDX lines; assay type: cell-based, human; details: multiple PDX subtypes, 5μM CTL2/MED2, 9 hours, p>0.05
GBM PDX lines = assay: BAPTA calcium chelation before MED2; assay type: cell-based, human; details: BAPTA pretreatment, low concentrations, 5-hour CTL2/MED2; X1441, JX39, JX59
How it was run: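 Cells were pretreated with BAPTA-AM and then exposed to CTL2 or MED2 for 5 h, at 2.5 μM for X1441 and 5 μM for JX39 and JX59, with relative viability as read-out. For SYTOX, cells were pretreated with 50μM BAPTA and given peptide for 1.5 h. Percent SYTOX-positive cells was scored on the Xcyto10 image cytometer at 4X. Analysis used two-way ANOVA with Tukey's test.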

CC(C)[C@H](NC(=O)c1ccc2ccccc2n1)C(=O)N[C@@H](CC(=O)O)C(=O)COc1c(F)cccc1F [QVD-OPh, reference compound]
reduction in MED2-induced caspase 3/7 activation ([1]; doubled QVD-OPh (200μM), n>5000): 50%

KKKKKRFSFKKSFKLSGFSFKKNKK-LC- K(Lumiprobe CY7) [MED2-CY7]
fluorescence in tumor-burdened regions of the brain compared to normal brain [2]: substantial increases | organs with greatest fluorescence intensity per mg tissue (athymic nude mice; 5 or 10 nanomoles, tail-vein, LI-COR Pearl, n=3 per dose group): kidney, liver, small and large intestines | brain partitioning (athymic nude mice; 5 or 10 nanomoles, tail-vein, n=3 per dose group): only a small percentage of total peptide reaching the brain | increase in brain (periventricular) fluorescence per mg tissue, 10nmol vs 5nmol (athymic nude mice; tail-vein injection, tumor-naïve nude mice, Pearl imaging, n=3, p=0.026): greater than threefold

CC(C)C[C@H](NC(=O)[C@H](CCCCN)NC(=O)[C@H](Cc1ccccc1)NC(=O)[C@H](CO)NC(=O)[C@H](CCCCN)NC(=O)[C@H](CCCCN)NC(=O)[C@H](Cc1ccccc1)NC(=O)[C@H](CO)NC(=O)[C@H](Cc1ccccc1)NC(=O)[C@H](CCCNC(=N)N)NC(=O)[C@H](CCCCN)NC(=O)[C@H](CCCCN)NC(=O)[C@H](CCCCN)NC(=O)[C@H](CCCCN)NC(=O)[C@H](CCCCN)NC(=O)[C@@H](N)CSC1CC(=O)N(CCC(=O)N[C@@H](Cc2ccc(O)cc2)C(=O)NCC(=O)N[C@@H](CCCNC(=N)N)C(=O)N[C@@H](CCCCN)C(=O)N[C@@H](CCCCN)C(=O)N[C@@H](CCCNC(=N)N)C(=O)N[C@@H](CCCNC(=N)N)C(=O)N[C@@H](CCC(N)=O)C(=O)N[C@@H](CCCNC(=N)N)C(=O)N[C@@H](CCCNC(=N)N)C(=O)N[C@@H](CCCNC(=N)N)C(N)=O)C1=O)C(=O)N[C@@H](CO)C(=O)NCC(=O)N[C@@H](Cc1ccccc1)C(=O)N[C@@H](CO)C(=O)N[C@@H](Cc1ccccc1)C(=O)N[C@@H](CCCCN)C(=O)N[C@@H](CCCCN)C(=O)N[C@@H](CC(N)=O)C(=O)N[C@@H](CCCCN)C(=O)N[C@@H](CCCCN)C(N)=O (some centres unmarked) [MED2]
reduction in viability (JX14 (classical GBM PDX)): > 50% | reduction in viability (JX12 (classical GBM PDX)): > 50% | reduction in viability [3]: > 50% | onset of morphological effects and signs of cellular injury (XD456): ≤ 1 hour | PARP1 cleavage pattern (PARP1 cleavage in XD456): loss of both 122kD and 89kD bands with the formation of an approximately 72 kD band | Fluo-4 intensity (intracellular calcium) [4]: increased within minutes | reduction in viability (JX39 (classical GBM PDX)): > 50% | reduction in viability [5]: > 50% | change in NHA viability ([6]; 5μM and 10μM): increases in viability | toxicity in NHAs ([6]; 10μM): no toxicity | reduction in viability [7]: > 50% | reduction in viability [8]: > 50% | caspase 3/7 activation compared with CTL2 ([1]; MED2 treatment, P<0.001, n>5000): increased caspase 3/7 activation | inhibition of viability in adherent vs suspension cells [9]: equally effective

CC(=O)OCOC(=O)CN(CC(=O)OCOC(C)=O)c1ccccc1OCCOc1ccccc1N(CC(=O)OCOC(C)=O)CC(=O)OCOC(C)=O [BAPTA, BAPTA-AM]
protection against MED2 cytotoxicity (GBM PDX lines): no protective effects
